# Data from ChEMBL document CHEMBL1133737, “Topoisomerase I-mediated antiproliferative activity of enantiomerically pure fluorinated homocamptothecins” (J Med Chem, 2000).
# Legend:
# A549 = experiment: Cytotoxicity against A549 tumor cell line determined by WST-1 assay; format: functional, cell-based; conditions: Homo sapiens
# How it was run: (§1)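 Cells exposed to drug for 72 h; surviving cells measured colorimetrically with soluble tetrazolium WST-1. IC50 is the mean of triplicate determinations. HT29 and A549 sourced from ATCC. T24r was derived from T24 bladder carcinoma by prolonged exposure to vinorelbine, PE1001 and doxorubicin, and is multidrug resistant through Pg-P overexpression. A549 is resistant through MRP overexpression.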
# T-24 = experiment: Cytotoxicity against T24 tumor cell line determined by WST-1 assay; format: functional, cell-based; conditions: Homo sapiens; how it was run: as §1
# [1] = target: T1, DNA topoisomerase 1 (Homo sapiens) (UniProt P11387); experiment: Stimulation of pKMp27 DNA cleavage by human DNA topoisomerase I in presence of 0.1 uM of compound
# T1 sequence (whole entry): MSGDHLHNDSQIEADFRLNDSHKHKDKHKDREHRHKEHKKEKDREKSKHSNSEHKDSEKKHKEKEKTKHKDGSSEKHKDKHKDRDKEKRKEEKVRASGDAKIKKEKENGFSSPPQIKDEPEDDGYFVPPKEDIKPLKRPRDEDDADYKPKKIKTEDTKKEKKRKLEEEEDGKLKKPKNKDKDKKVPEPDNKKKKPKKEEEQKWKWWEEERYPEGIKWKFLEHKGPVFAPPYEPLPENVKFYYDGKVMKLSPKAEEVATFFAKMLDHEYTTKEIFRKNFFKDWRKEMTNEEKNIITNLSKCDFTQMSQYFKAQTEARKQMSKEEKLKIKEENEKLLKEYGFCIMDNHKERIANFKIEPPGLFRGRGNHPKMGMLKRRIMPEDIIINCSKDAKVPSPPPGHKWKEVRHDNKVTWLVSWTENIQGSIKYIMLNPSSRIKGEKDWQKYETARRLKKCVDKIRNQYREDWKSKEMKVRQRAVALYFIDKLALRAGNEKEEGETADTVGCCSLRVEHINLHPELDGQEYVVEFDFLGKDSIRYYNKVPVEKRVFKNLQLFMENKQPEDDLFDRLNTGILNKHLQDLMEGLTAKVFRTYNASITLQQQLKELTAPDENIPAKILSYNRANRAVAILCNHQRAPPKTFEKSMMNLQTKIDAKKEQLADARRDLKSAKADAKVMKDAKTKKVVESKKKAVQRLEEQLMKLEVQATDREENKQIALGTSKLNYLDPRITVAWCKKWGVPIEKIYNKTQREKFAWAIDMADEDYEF
# How it was run: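 Human Topo I incubated with supercoiled plasmid pKMp27 DNA and 0.1 µM drug. Products resolved on agarose gel containing ethidium bromide. Nicked DNA fraction quantified and stimulation calculated as (N−N0)/N0, where N and N0 are the nicked fractions with and without drug. Values compiled from quantitative analysis of three gels.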
# HT-29 = experiment: Cytotoxicity against HT-29 tumor cell line determined by WST-1 assay; format: functional, cell-based; conditions: Homo sapiens; how it was run: as §1
SMILES,IC50 (A549) [nM],IC50 (T-24) [nM],Stimulation [1],IC50 (HT-29) [nM]
CC[C@@]1(O)CC(=O)OCc2c1cc1n(c2=O)Cc2cc3cccc(F)c3nc2-1,130,22,7.3,190
CC[C@@]1(O)CC(=O)OCc2c1cc1n(c2=O)Cc2cc3cc(F)ccc3nc2-1,22,4.5,17,27
CC[C@@]1(O)CC(=O)OCc2c1cc1n(c2=O)Cc2cc3cc(F)c(F)cc3nc2-1 [DIFLOMOTECAN],3.4,0.4,32,8.4
CC[C@@]1(O)CC(=O)OCc2c1cc1n(c2=O)Cc2cc3ccc(F)cc3nc2-1,2.9,0.17,29,11
CC[C@@]1(O)CC(=O)OCc2c1cc1n(c2=O)Cc2cc3c(F)cc(F)cc3nc2-1,1.9,0.32,30,10
CC[C@@]1(O)C(=O)OCc2c1cc1n(c2=O)Cc2cc3ccccc3nc2-1 [CAMPTOTHECIN],67,88,8.2,80
CC[C@@]1(O)CC(=O)OCc2c1cc1n(c2=O)Cc2cc3ccccc3nc2-1 [HOMOCAMPTOTHECIN],26,3.3,21,30
CC[C@@]1(O)CC(=O)OCc2c1cc1n(c2=O)Cc2cc3c(F)cccc3nc2-1,17,1.6,18,20
